pIC50: −log10 of the molar value.
Experiments:
[1] = Antiproliferative activity against human Caco2 cells after 72 hrs by MTT-based Mosmann assay relative to control; type: functional; conditions: Caco-2, 72 h
Outline: (§1)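 Cells seeded at (2.5−3.0) × 10^3 per well, treated after 24 h with compound at final 0.01−100 μM; 0.5−1% DMSO controls. Exposure 3 days (72 h) at 37 °C, 5% CO2; MTT read at 570 nm, 6−8 wells per value. GI50 by NCI formula 100(T − T0)/(C − T0) = 50 versus time-zero and DMSO-control OD; mean ± SD of four experiments.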

SH-SY5Y = assay: Antiproliferative activity against human SH-SY5Y cells after 72 hrs by MTT-based Mosmann assay relative to control; type: functional; outline: as §1
[2] = Stability of the compound in phosphate buffer assessed as Aspergillus oryzae beta-galactosidase-mediated compound hydrolysis at 5 x 10^-5 M at pH 7.2 at 37 degC measured within 96 hrs by HPLC analysis; type: ADME; conditions: pH 7.2, 96 h, 50 µM
Outline: (§2)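 Glycoside diluted from DMSO into 0.050 M Na2HPO4/KH2PO4 pH 7.2 to final 5.0 × 10−5 M (≤1.0% DMSO). Almond β-glucosidase (1.2 U/mL) or A. oryzae β-galactosidase (0.7 U/mL) added; 37 °C, shaking at 400 rpm, sampled up to 96 h. Enzyme-free controls run. Reversed-phase HPLC at 305 nm; released aglycone quantified against 10−5−10−6 M calibration curves. Triplicate.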

beta-glucosidase = assay: (§3) Half life in phosphate buffer assessed as almond beta-glucosidase-mediated compound hydrolysis at 5 x 10^-5 M at pH 7.2 at 37 degC measured within 96 hrs by HPLC analysis; type: ADME; conditions: prunus dulcis, almond beta-glucosidase in phosphate buffer, pH 7.2; outline: as §2
[3] = Inhibition of almond beta-glucosidase using pNP-beta-Glc as substrate assessed as release of p-nitrophenol incubated for 30 mins by spectrophotometric analysis; parameters: species or system Prunus dulcis; conditions: for pIC50: read-out: IC50
Outline: (§4)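 Substrate at final 6.5 × 10−5 M in DMSO/0.050 M phosphate buffer pH 7.2, 25 °C, with five inhibitor levels (≤1.0% DMSO). Enzyme: 2.0 U/mL yeast α-glucosidase, 2 h; 2.9 U/mL almond β-glucosidase, 30 min. Nitrophenol release read at 400 nm; % inhibition from residual activity versus no-compound activity; IC50 = 50% inhibition. Triplicate; mean ± SD of three experiments.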

[4] = molecular target: β-galactosidase (Aspergillus Oryzae) (Aspergillus oryzae, UniProt Q2UCU3); assay: Inhibition of Aspergillus oryzae beta-galactosidase using oNP-beta-Gal as substrate assessed as release of o-nitrophenol incubated for 30 mins by spectrophotometric analysis
Chain of β-galactosidase (Aspergillus Oryzae) (Q2UCU3 whole entry, looked up): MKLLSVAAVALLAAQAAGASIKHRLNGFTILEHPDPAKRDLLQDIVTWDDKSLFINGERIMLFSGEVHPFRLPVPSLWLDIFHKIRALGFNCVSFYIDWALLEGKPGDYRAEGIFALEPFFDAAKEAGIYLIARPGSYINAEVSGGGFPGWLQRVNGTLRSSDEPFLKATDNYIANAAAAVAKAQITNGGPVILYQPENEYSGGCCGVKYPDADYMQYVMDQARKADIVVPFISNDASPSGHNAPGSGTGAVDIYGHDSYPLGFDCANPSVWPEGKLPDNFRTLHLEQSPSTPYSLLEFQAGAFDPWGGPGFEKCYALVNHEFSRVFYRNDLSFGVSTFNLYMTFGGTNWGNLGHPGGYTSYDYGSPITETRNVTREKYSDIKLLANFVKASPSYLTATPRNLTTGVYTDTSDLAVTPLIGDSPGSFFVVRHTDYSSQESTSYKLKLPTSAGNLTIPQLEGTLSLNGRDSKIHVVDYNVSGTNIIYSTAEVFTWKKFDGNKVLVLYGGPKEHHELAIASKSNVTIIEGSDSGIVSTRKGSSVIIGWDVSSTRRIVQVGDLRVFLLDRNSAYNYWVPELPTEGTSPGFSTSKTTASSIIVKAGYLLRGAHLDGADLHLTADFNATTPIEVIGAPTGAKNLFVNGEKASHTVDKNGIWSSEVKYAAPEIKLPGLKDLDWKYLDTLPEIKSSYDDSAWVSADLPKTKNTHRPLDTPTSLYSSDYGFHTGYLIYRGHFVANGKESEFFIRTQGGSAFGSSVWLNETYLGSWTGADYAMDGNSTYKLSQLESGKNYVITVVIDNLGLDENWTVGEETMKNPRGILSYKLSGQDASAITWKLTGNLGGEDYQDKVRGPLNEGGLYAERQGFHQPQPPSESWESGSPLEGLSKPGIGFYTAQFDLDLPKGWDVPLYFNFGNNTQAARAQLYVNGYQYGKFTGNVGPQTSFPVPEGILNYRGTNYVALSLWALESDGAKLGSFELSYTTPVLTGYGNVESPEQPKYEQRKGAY
Outline: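 Inhibition assay (modified Tsujii method) at 25 °C. Substrate at 6.5 × 10−5 M final in DMSO/phosphate buffer (Na2HPO4/KH2PO4 0.050 M, pH 7.2). Enzyme at 4.0 U/mL. Compound stocks 2.6−4.7 × 10−4 M, five concentrations; DMSO ≤1.0% final. Absorbance read at 400 nm. Percent inhibition taken from residual activity versus no-compound control. IC50 is the mean of three experiments.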

[5] = Inhibition of Saccharomyces cerevisiae alpha-glucosidase using pNP-alpha-Glc as substrate assessed as release of p-nitrophenol incubated for 2 hrs by spectrophotometric analysis; outline: as §4
[6] = Antiproliferative activity against human Caco2 cells; type: functional, cell-based; conditions: Caco-2; outline: as §1
[7] = as §3; type: ADME; conditions: prunus dulcis, buffer, pH 7.2, 96 h, 50 µM; outline: as §2
beta-galactosidase = assay: Half life in phosphate buffer assessed as Aspergillus oryzae beta-galactosidase-mediated compound hydrolysis at 5 x 10^-5 M at pH 7.2 at 37 degC measured within 96 hrs by HPLC analysis
[8] = Drug level in phosphate buffer treated with (2R,3S,4S,5S)-2-[2-(4-Methoxystyryl)-4,6-dimethoxyphenoxy]-tetrahydro-6-hydroxymethyl-2H-pyran-3,4,5-triol at 5 x 10^-5 M at pH 7.2 at 37 degC after 72 hrs by HPLC analysis in presence of Aspergillus oryzae beta-galactosidase; type: ADME; conditions: pH 7.2, 72 h; outline: as §2

## O=c1[nH]cc(F)c(=O)[nH]1 [FLUOROURACIL]
[1]
  GI50: 2.2 µM
SH-SY5Y
  GI50: 1.5 µM

## COc1cc(/C=C/c2ccc(OC)c(OC)c2)c(O)c(OC)c1
[1]
  GI50: 3 µM
SH-SY5Y
  GI50: 14.3 µM

## COc1cc(/C=C/c2cc(OC)cc(OC)c2O[C@H]2O[C@H](CO)[C@@H](O)[C@H](O)[C@H]2O)cc(OC)c1
[1]
  GI50: 44.2 µM
[2]
  Stability: Stable
SH-SY5Y
  GI50: > 10 µM
beta-glucosidase
  half-life at 50 µM: 70 h
[3]
  pIC50: 3.57
[4]
  pIC50: 3.53
[5]
  pIC50: 3.88

## CC/C(=C(/CC)c1ccc(O)cc1)c1ccc(O)cc1 [DIETHYLSTILBESTROL]
[6]
  pIC50: 4.12

## COc1cc(/C=C/c2ccc(OC)c(OC)c2)c(O[C@H]2O[C@H](CO)[C@H](O)[C@H](O)[C@H]2O)c(OC)c1
[1]
  GI50: > 10 µM
[2]
  Stability: Stable
SH-SY5Y
  GI50: > 10 µM
[7]
  Stability: Stable
[3]
  pIC50: 3.77
[4]
  pIC50: 3.52
[5]
  pIC50: 4.15

## COc1ccc(/C=C/c2cc(OC)cc(OC)c2O[C@H]2O[C@H](CO)[C@@H](O)[C@H](O)[C@H]2O)cc1
[1]
  GI50: > 10 µM
beta-galactosidase
  half-life at 50 µM: 77 h
SH-SY5Y
  GI50: 21.9 µM
beta-glucosidase
  half-life at 50 µM: 11 h
[3]
  pIC50: 3.68
[5]
  pIC50: 4.04

## COc1cc(/C=C/c2cc(OC)cc(OC)c2O)cc(OC)c1
[1]
  GI50: > 10 µM
SH-SY5Y
  GI50: > 10 µM

## COc1cc(/C=C/c2ccc(OC)c(OC)c2)c(O[C@H]2O[C@H](CO)[C@@H](O)[C@H](O)[C@H]2O)c(OC)c1
[1]
  GI50: > 10 µM
[2]
  Stability: Stable
SH-SY5Y
  GI50: > 10 µM
beta-glucosidase
  half-life at 50 µM: 20 h
[3]
  pIC50: 3.72
[4]
  pIC50: 3.59
[5]
  pIC50: 4.11

## COc1cc(/C=C/c2cc(OC)cc(OC)c2O[C@H]2O[C@H](CO)[C@H](O)[C@H](O)[C@H]2O)cc(OC)c1
[1]
  GI50: 16 µM
[2]
  Stability: Stable
SH-SY5Y
  GI50: 22.5 µM
[7]
  Stability: Stable
[3]
  IC50: Not Active
[4]
  pIC50: 3.53
[5]
  pIC50: 3.48

## COc1ccc(/C=C/c2cc(OC)cc(OC)c2O)cc1
[1]
  GI50: 5.8 µM
[8]
  Drug metabolism: metabolite_detected
SH-SY5Y
  GI50: 4.5 µM

## COc1cc(/C=C/C(=O)CC(=O)/C=C/c2ccc(O)c(OC)c2)ccc1O [CURCUMIN]
[6]
  pIC50: 4.99

## COc1ccc(/C=C/c2cc(OC)cc(OC)c2O[C@H]2O[C@H](CO)[C@H](O)[C@H](O)[C@H]2O)cc1
[1]
  GI50: > 10 µM
[2]
  Stability: Stable
SH-SY5Y
  GI50: 48.4 µM
[7]
  Stability: Stable
[3]
  pIC50: 3.46
[4]
  pIC50: 3.53
[5]
  pIC50: 3.70

Source: ChEMBL document CHEMBL3739308, “Resveratrol-Related Polymethoxystilbene Glycosides: Synthesis, Antiproliferative Activity, and Glycosidase Inhibition” (J Nat Prod, 2015)
